ChEMBL document CHEMBL4406859, “Antitumor and antiviral activities of 4-substituted 1,2,3-triazolyl-2,3-dibenzyl-L-ascorbic acid derivatives” (Eur J Med Chem, 2019)
Active and inactive are the calls of the source. The calls are words filed in the database; no cut-off is given here.

Tests used:
[1] = system: Human alphaherpesvirus 3; test: Antiviral activity against thymidine kinase deficient Varicella zoster virus infected in human HELF cells assessed as reduction in virus-induced cytopathogenicity incubated for 7 days by Giemsa staining based microscopic analysis; format: functional, organism-based; settings: Human alphaherpesvirus 3, HELF, 168 h
[2] = system: Influenza A virus; test: Antiviral activity against Influenza A virus (A/Ned/378/05(H1N1)) infected in dog MDCK cells assessed as reduction in virus-induced cytopathogenicity incubated for 7 days by microscopic analysis; format: functional, organism-based
[3] = system: Reovirus sp.; test: Antiviral activity against Reovirus infected in vero cells assessed as reduction in virus-induced cytopathogenicity incubated for 7 days by microscopic analysis; format: functional, organism-based
[4] = system: HepG2; test: Antiproliferative activity against human HepG2 cells assessed as reduction in cell viability incubated for 72 hrs by MTT assay; format: functional, cell-based; settings: HepG2, 72 h
Summary of the method: (§1)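 Cells (ATCC) grown in DMEM with 10 FBS, penicillin/streptomycin, 2 mM glutamine, 37 °C, 5 CO2. 5000 cells/well seeded; after 24 h, freshly prepared dilutions at five concentrations (0.01–100 μM) added for 72 h. MTT read-out; absorbance converted to percentage growth by NIH formulas. Two experiments in quadruplicate; IC50 by linear regression.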

[5] = system: Influenza A virus H3N2; test: Antiviral activity against Influenza A virus (A/HK/7/87(H3N2)) infected in dog MDCK cells assessed as reduction in virus-induced cytopathogenicity incubated for 7 days by MTS assay; format: functional, organism-based; settings: A/Hong Kong/7/1987(H3N2); for EC50: 168 h
[6] = system: CFPAC-1; test: Antiproliferative activity against human CFPAC-1 cells assessed as reduction in cell viability incubated for 72 hrs by MTT assay; format: functional, cell-based; settings: Homo sapiens, CFPAC-1, 72 h; read-out: IC50; summary of the method: as §1
[7] = system: HCT-116; test: Antiproliferative activity against human HCT116cells assessed as reduction in cell viability incubated for 72 hrs by MTT assay; format: functional, cell-based; settings: HCT-116, 72 h; summary of the method: as §1
[8] = system: Influenza A virus H3N2; test: Antiviral activity against Influenza A virus (A/HK/7/87(H3N2)) infected in dog MDCK cells assessed as reduction in virus-induced cytopathogenicity incubated for 7 days by microscopic analysis; format: functional, organism-based; settings: A/Hong Kong/7/1987(H3N2); for EC50: 168 h
[9] = system: Human coronavirus 229E; test: Antiviral activity against Human coronavirus 229E infected in human HELF cells assessed as reduction in virus-induced cytopathogenicity incubated for 7 days by microscopic analysis; format: functional, organism-based
[10] = system: Human alphaherpesvirus 1; test: Antiviral activity against Herpes simplex virus 1 KOS infected in human HELF cells assessed as reduction in virus-induced cytopathogenicity incubated for 7 days by microscopic analysis; format: functional, organism-based; settings: strain KOS
[11] = system: Cytomegalovirus; test: Antiviral activity against Cytomegalovirus Davis infected in human HELF cells assessed as reduction in virus-induced cytopathogenicity incubated for 7 days by Giemsa staining based microscopic analysis; format: functional, organism-based; settings: Human betaherpesvirus 5, Davis, 168 h
Summary of the method: (§2)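 Confluent HEL fibroblasts infected with CMV (Davis or AD-169) at 100 PFU/well for 2 h. Residual virus removed, then medium with graded compound concentrations added (duplicate). Incubated 7 days at 37 °C. Cytopathogenicity scored microscopically after ethanol fixation and Giemsa staining. EC50 read from plots of % cytopathogenicity versus concentration.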

[12] = system: Coxsackievirus B4; test: Antiviral activity against Human coxsackievirus B4 infected in vero cells assessed as reduction in virus-induced cytopathogenicity incubated for 7 days by microscopic analysis; format: functional, organism-based
[13] = system: Cytomegalovirus; test: Antiviral activity against Cytomegalovirus AD169 infected in human HELF cells assessed as reduction in virus-induced cytopathogenicity incubated for 7 days by Giemsa staining based microscopic analysis; format: functional, organism-based; settings: Human betaherpesvirus 5, AD169, HELF, 168 h; summary of the method: as §2
[14] = system: Human alphaherpesvirus 1; test: Antiviral activity against Herpes simplex virus 1 TK-KOS-ACV infected in human HELF cells assessed as reduction in virus-induced cytopathogenicity incubated for 7 days by microscopic analysis; format: functional, organism-based
[15] = system: MCF7; test: Antiproliferative activity against human MCF7 cells assessed as reduction in cell viability incubated for 72 hrs by MTT assay; format: functional, cell-based; settings: MCF7, 72 h; summary of the method: as §1
[16] = system: HeLa; test: Antiproliferative activity against human HeLa cells assessed as reduction in cell viability incubated for 72 hrs by MTT assay; format: functional, cell-based; summary of the method: as §1
[17] = system: Sindbis virus; test: Antiviral activity against Sindbis virus infected in vero cells assessed as reduction in virus-induced cytopathogenicity incubated for 7 days by microscopic analysis; format: functional, organism-based
[18] = system: Human adenovirus 2; test: Antiviral activity against Human adenovirus 2 infected in human HELF cells assessed as reduction in virus-induced cytopathogenicity incubated for 7 days by microscopic analysis; format: functional, organism-based
[19] = system: Influenza B virus; test: Antiviral activity against Influenza B virus (B/Ned/537/05) infected in dog MDCK cells assessed as reduction in virus-induced cytopathogenicity incubated for 7 days by microscopic analysis; format: functional, organism-based; settings: for EC50: 168 h
[20] = Cytotoxicity against human HELF cells assessed as minimum cytotoxic concentration by observing alteration in cell morphology incubated for 3 days by microscopic analysis; format: cell-based; settings: HELF cells
Summary of the method: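 Read-out is the minimum cytotoxic concentration (MCC): the lowest compound concentration giving a microscopically detectable change in cell morphology. Measured on confluent human embryonic lung (HEL) fibroblast cultures exposed to a range of compound concentrations.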

[21] = system: Influenza A virus; test: Antiviral activity against Influenza A virus (A/Ned/378/05(H1N1)) infected in dog MDCK cells assessed as reduction in virus-induced cytopathogenicity incubated for 7 days by MTS assay; format: functional, organism-based
[22] = system: HFF; test: Cytotoxicity against human HFF cells assessed as reduction in cell viability incubated for 72 hrs by MTT assay; format: cell-based; summary of the method: as §1
[23] = system: A549; test: Antiproliferative activity against human A549 cells assessed as reduction in cell viability incubated for 72 hrs by MTT assay; format: functional, cell-based; settings: A549, 72 h; summary of the method: as §1
[24] = Cytotoxicity against human HELF cells assessed as reduction in cell viability incubated for 3 days by coulter counter method; format: cell-based; settings: 72 h
Summary of the method: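 HEL cells seeded at 5 x 10^3/well and allowed to proliferate 24 h, then exposed to graded compound concentrations for 3 days at 37 °C. Cell number counted with a Coulter counter.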

[25] = system: SW-620; test: Antiproliferative activity against human SW620 cells assessed as reduction in cell viability incubated for 72 hrs by MTT assay; format: functional, cell-based; settings: SW-620, 72 h; summary of the method: as §1
[26] = system: Influenza B virus; test: Antiviral activity against Influenza B virus (B/Ned/537/05) infected in dog MDCK cells assessed as reduction in virus-induced cytopathogenicity incubated for 7 days by MTS assay; format: functional, organism-based; settings: for EC50: 168 h
[27] = system: Human alphaherpesvirus 3; test: Antiviral activity against thymidine kinase positive Varicella zoster virus infected in human HELF cells assessed as reduction in virus-induced cytopathogenicity incubated for 7 days by Giemsa staining based microscopic analysis; format: functional, organism-based; settings: Human alphaherpesvirus 3, HELF, 168 h
[28] = system: Human alphaherpesvirus 2; test: Antiviral activity against Herpes simplex virus 2 G infected in human HELF cells assessed as reduction in virus-induced cytopathogenicity incubated for 7 days by microscopic analysis; format: functional, organism-based
[29] = Cytotoxicity against dog MDCK cells assessed as minimum cytotoxic concentration by observing alteration in cell morphology incubated for 3 days by microscopic analysis; format: cell-based, Canis lupus familiaris
[30] = system: MDCK; test: Cytotoxicity against dog MDCK cells assessed as reduction in cell viability incubated for 3 days by coulter counter method; format: cell-based, Canis lupus familiaris; settings: mdck, 72 h
[31] = Influenza A virus, A/Ned/378/05(H1N1), MDCK, 168 h

Row | Compound | EC50 [1] | Activity [2] | Activity [3] | IC50 [4] | Activity [5] | IC50 [6] | IC50 [7] | Activity [8] | Activity [9] | Activity [10] | EC50 [11] | Activity [12] | EC50 [13] | Activity [14] | IC50 [15] | IC50 [16] | Activity [17] | IC50 [22] | IC50 [23] | IC50 [25] | further results
1 | Cc1ccc(-c2cn(C/C=C3\OC(=O)C(OCc4ccccc4)=C3OCc3ccccc3)nn2)cc1 | 27.6 µM | inactive | inactive | > 100 µM | inactive | > 100 µM | > 100 µM | inactive | inactive | inactive | 5.66 µM | inactive | 8.94 µM | inactive | > 100 µM | 7.48 µM | inactive | > 100 µM | > 100 µM | > 100 µM | Activity [18]: inactive; Activity [19]: inactive; MCC at 72 h [20]: 20 µM; Activity [21]: inactive; CC50 [24]: > 100 µM; Activity [26]: inactive; EC50 [27]: > 4 µM; Activity [28]: inactive
2 | CC(=O)N[C@H]1[C@H]([C@H](O)[C@H](O)CO)OC(C(=O)O)=C[C@@H]1N=C(N)N [ZANAMIVIR] | – | – | – | – | – | – | – | – | – | – | – | – | – | – | – | – | – | – | – | – | EC50 [5]: 0.01 µM; EC50 [8]: 0.4 µM; EC50 [19]: 0.4 µM; MCC at 72 h [29]: > 100 µM; EC50 [26]: 0.4 µM; CC50 [30]: ≥ 100 µM
3 | O=C1O/C(=C\Cn2cc(-c3ccc(Br)cc3)nn2)C(OCc2ccccc2)=C1OCc1ccccc1 | > 100 µM | inactive | inactive | > 100 µM | inactive | > 100 µM | > 100 µM | inactive | inactive | inactive | 8.94 µM | inactive | > 100 µM | inactive | > 100 µM | 24.3 µM | inactive | > 100 µM | > 100 µM | > 100 µM | Activity [18]: inactive; Activity [19]: inactive; MCC at 72 h [20]: > 100 µM; Activity [21]: inactive; CC50 [24]: > 100 µM; Activity [26]: inactive; EC50 [27]: 44.7 µM; Activity [28]: inactive
4 | O=C1O[C@H]([C@@H](O)Cn2ccnn2)C(OCc2ccccc2)=C1OCc1ccccc1 | – | – | – | > 100 µM | – | > 100 µM | > 100 µM | – | – | – | – | – | – | – | > 100 µM | > 100 µM | – | 0.61 µM | > 100 µM | > 100 µM | EC50 [2, 31]: 75 µM; EC50 [5]: 53.9 µM; EC50 [8]: 45 µM; EC50 [19]: > 100 µM; MCC at 72 h [29]: > 100 µM; EC50 [21, 31]: 35.1 µM; EC50 [26]: > 100 µM; CC50 [30]: > 100 µM
